Laboratory results reported in ChEMBL document CHEMBL1147227, “Annularins A-H: new polyketide metabolites from the freshwater aquatic fungus Annulatascus triseptatus” (2003).
Calls of active or inactive are those of the source. The calls are words filed in the database; no cut-off is given here.

Tests used:
[1] = test system: Bacillus subtilis; test: Antibacterial activity against Bacillus subtilis ATCC 6051 at 200 ug/disk by standard disk assay; type: functional; conditions: read-out: IZ
In short: (§1)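 Paper-disk diffusion assay with 200 µg of test material loaded per disk. Activity was read as the zone of inhibition, recorded in mm.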

[2] = test system: Candida albicans; test: Antifungal activity against Candida albicans ATCC 90029 at 200 ug/disk by standard disk assay; type: functional, organism-based
[3] = test system: Staphylococcus aureus; test: Antibacterial activity against Staphylococcus aureus ATCC 29213 at 200 ug/disk by standard disk assay; type: functional; conditions: read-out: IZ; in short: as §1
[4] = test system: Aspergillus flavus; test: Antifungal activity against Aspergillus flavus NRRL 6541 at 200 ug/disk by standard disk assay; type: functional, organism-based

SMILES | zone of inhibition at 200 µg/disc [1] [mm] | Activity [2] | zone of inhibition at 200 µg/disc [3] [mm] | Activity [4]
CCCc1oc(=O)cc(OC)c1CO | 8 | inactive |  | 
CCC1OC(=O)c2c(OC)cc(=O)oc21 (stereo not drawn) [ANNULARIN F] | 8 | inactive |  | 
CC[C@H](O)c1oc(=O)cc(OC)c1CO | 8 | inactive | 14 | 
CCCc1oc(=O)cc(OC)c1C |  |  |  | inactive
